{
  "source": "ChEMBL document CHEMBL1759837",
  "about": "“Studies on chemical modification and biology of a natural product, gambogic acid (III): determination of the essential pharmacophore for biological activity” (Eur J Med Chem, 2011)",
  "format_in_all_cases": "functional, cell-based",
  "key": {"SMMC-7721": {"tested_on": "SMMC-7721", "assay": "Antiproliferative activity against human SMMC7721 cells after 24 hrs by MTT assay", "conditions": "SMMC-7721, 24 h", "outline": "(§1)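 Cells grown at 37 °C in humidified 5% CO2 with benzylpenicillin and streptomycin. Compounds came from 0.01 mol/L DMSO stocks and were tested at eight two-fold dilutions in triplicate, with medium-only controls, for 24 h. MTT absorbance was read at 570 nm. Survival = A_treatment/A_control × 100. IC50 is the concentration giving 50% viability inhibition, as the mean of two separate experiments.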"}, "HepG2": {"tested_on": "HepG2", "assay": "Antiproliferative activity against human HepG2 cells after 24 hrs by MTT assay", "conditions": "HepG2, 24 h", "outline": "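Tetrazolium MTT viability test; cells exposed to compound 24 h, absorbance read at 570 nm. Survival ratio = A treated / A control × 100%; IC50 is the concentration giving 50% loss of viability. Eight concentrations in two-fold dilutions, triplicate wells, mean of two separate experiments. Compounds dissolved in DMSO (0.01 mol/L stock); control wells received medium only.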"}, "BGC-823": {"tested_on": "BGC-823", "assay": "Antiproliferative activity against human BGC823 cells after 24 hrs by MTT assay", "conditions": "BGC-823, 24 h", "outline": "as §1"}, "MCF7": {"tested_on": "MCF7", "assay": "Antiproliferative activity against human MCF7 cells after 24 hrs by MTT assay", "conditions": "MCF7, 24 h", "outline": "as §1"}},
  "data": [
    {"smiles": "CC(C)=CCC12OC(C)(C)C3CC(C=C4C(=O)c5ccccc5OC431)C2=O", "note": "(centres undefined)", "values": [
      {"measurement": "IC50", "setting": "SMMC-7721", "result": 10.5, "unit": "µM"},
      {"measurement": "IC50", "setting": "HepG2", "result": 6.77, "unit": "µM"},
      {"measurement": "IC50", "setting": "BGC-823", "result": 20.3, "unit": "µM"},
      {"measurement": "IC50", "setting": "MCF7", "result": 13.9, "unit": "µM"}
    ]}
  ]
}
